Screening results: PubChem, Sanford-Burnham Center for Chemical Genomics
An excerpt weighted towards active compounds, which were near 1.7% of everything screened.
LMPTP block: LMPTP (human) inhibition | P24666 | recombinant LMPTP-A, OMFP fluorogenic substrate, fluorescence intensity | inhibition, % at 20 µM | hit rate 0.22% among 360,000;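 active means compounds that cut the enzyme signal by at least half of the control window in the single-dose screen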;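 further: plate controls were DMSO wells with enzyme plus substrate for no effect and substrate without enzyme for full effect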
Target sequence (P24666 whole entry, looked up): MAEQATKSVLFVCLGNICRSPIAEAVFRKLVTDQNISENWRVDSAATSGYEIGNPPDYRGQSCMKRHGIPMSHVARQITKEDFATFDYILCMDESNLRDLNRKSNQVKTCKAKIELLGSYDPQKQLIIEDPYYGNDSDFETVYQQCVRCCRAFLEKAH
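Test system: LMPTP-A, protein tyrosine phosphatase of low molecular weight; Input: 0.625 nM enzyme; Incubation: 50 min dark incubation at room temperature; Signal: endpoint fluorescence intensity from OMFP dephosphorylation; Read-out basis: % inhibition versus control wells.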
STEP inh: STEP (human) phosphatase inhibition | P54829 | recombinant STEP, OMFP fluorogenic substrate, fluorescence | inhibition, % at 20 µM | hit rate 0.25% among 360,000 | AID 588621;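 active means inhibition at 20 µM, scaled per plate between control wells, above about 37%, limit read from the data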;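 further: 0% = DMSO with enzyme and substrate and 100% = substrate only without enzyme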
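Measure: Control-normalized % inhibition with plate pattern correction | Test system: STEP phosphatase, cell-free reaction | Medium: pH 6.0 Bis-Tris with DTT and Tween 20 | Technique: Fluorescence, 480/540 nm | Times: Reaction 20 min, ambient temperature | Doses: Single compound dose of 20 µM, 1% DMSO final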
SUMO1 PPI mod: SUMO1-SIM interaction modulation. SUMO1 binding to a labelled peptide, TR-FRET, 1 h. P63165. hit rate 0.33% among 360,000. inhibition, % at 20 µM; in the data active means inhibition above about 37%
Target sequence (P63165 whole entry, looked up): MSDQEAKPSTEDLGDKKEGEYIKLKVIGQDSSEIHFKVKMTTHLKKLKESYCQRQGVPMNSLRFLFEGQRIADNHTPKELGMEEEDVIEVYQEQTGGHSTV
DNMT1 block: inhibitors of human DNMT1; P26358; DNMT1 molecular beacon, Hinp1I cleavage, fluorescence; inhibition (reported as % activation of signal), % at 10 µM; hit rate 0.83% among 360,000; AID 588458; in the data active means inhibition above about 50%
Scp-1 inhibitor: blocks human Scp-1 phosphatase activity; AID 493091; Q9GZU7; Recombinant Scp1, phosphopeptide, malachite green phosphate absorbance; hit rate 0.88% among 340,000; inhibition, % at 20 µM;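 active means inhibition above about 50% at 20 µM, limit read from the data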;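 further: plate controls were DMSO wells with enzyme for no effect and wells lacking enzyme for full effect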
Target sequence (Q9GZU7 76-261 limits assumed): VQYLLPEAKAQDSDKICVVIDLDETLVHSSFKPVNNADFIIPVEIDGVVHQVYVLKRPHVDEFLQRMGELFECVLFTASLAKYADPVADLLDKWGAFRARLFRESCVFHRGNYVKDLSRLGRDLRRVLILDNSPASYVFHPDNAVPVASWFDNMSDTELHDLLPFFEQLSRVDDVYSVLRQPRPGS
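System: truncated SCP-1 phosphatase (76-261aa); medium: Tris acetate buffer pH 5.5 with MgCl2 and Tween-20; incubation: 45 min room-temperature reaction, 5 min colour, 30 min stabiliser; compound: single 20 µM dose, 1% DMSO; reagent: Phosphorylated 17-residue peptide substrate; read-out: % inhibition at 20 µM; technique: colorimetric free-phosphate detection, absorbance 630 nm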
Numbers without * were called inactive; i = inactive; · = no result given; + = active, no number; ! = a repeat was not active.

SMILES	LMPTP block	STEP inh	SUMO1 PPI mod	DNMT1 block	Scp-1 inhibitor
O=C(CNc1ccc(Cl)c(C(F)(F)F)c1)N1CCN(S(=O)(=O)c2ccccc2)CC1	2	2	0	-1	69*
CCOC(=O)c1ccc(NC2=CC(=O)C(=O)c3ccccc32)cc1	10	28	41*	56*	25
N#CC1(NC(=O)COC(=O)c2cc(O)c3ccccc3c2O)CCCCC1	2	0	-9	-20	85*
COc1cccc(C(=O)N2CCC[C@H]2C(=O)N2CCC[C@H]2C(=O)N(C)Cc2ccccc2)c1	-2	·	0	·	·
CCN(Cc1ccccc1)C(=O)c1cc(S(=O)(=O)N2CCOCC2)cn1C	-1	-1	1	-1	-4
COc1ccc(-n2c(C)cc(/C=C3\C(=O)NN(c4ccccc4)C3=O)c2C)cc1	2	-1	-17	-13	-6
Clc1ccc(-c2cnc3n2CCCCC3)cc1	0	0	43*	1	3
CCC(C)(C)n1nnnc1C(c1ccc2ncccc2c1)N1CCN(Cc2ccc3c(c2)OCO3)CC1 (stereo unspecified)	0	-1	0	6	13
Cc1cccc(C)c1NC(=O)c1csc([C@@H]2O[C@H](CO)[C@H](O)[C@H](O)[C@H]2O)n1	2	-3	3	1	·
Cc1ccc(OCCCN2CCOCC2)cc1	-2	-2	4	8	9
CC1=NOC(=O)/C1=C\c1ccc(-c2ccc(Cl)cc2Cl)o1	7	3	53*	91*	9
CSCCC(NS(=O)(=O)c1ccccc1F)C(=O)Nc1cccc(C)n1 (stereo unspecified)	0	-1	-5	0	2
Cc1ccsc1-c1nc(C(N)=O)c2[nH]c(=O)n(-c3ccc(Cl)cc3)c2n1	11	1	16	55*	7
CCN1C(=O)/C(=C\c2cn(-c3ccccc3)nc2-c2cccnc2)SC1=S	0	-1	8	53*	6
O=C(NCc1ccco1)c1ccc(CS(=O)(=O)c2cccc(C(F)(F)F)c2)o1	-1	2	55*	-1	-11
CCC(CN(C)C)Oc1cc(NCc2ccccc2)c2ncn(C(C)C)c2c1 (stereo unspecified)	5	-2	5	61*	2
O=C(O)C1Nc2c(Cl)cc(Cl)cc2C2C=CCC12 (stereo unspecified)	87*	41*	103*	88*	72*
COc1ccccc1/C=N/Nc1cc(C)nc2ccc(C)cc12	1	0	7	3	3
CCn1cc(C(=O)O)c(=O)c2cc(F)c(N3CCN(C(=S)NC(=O)c4ccccc4F)CC3)cc21	70*	2	-7	0	-12
CCOC(=O)c1ccccc1NC(=O)/C=C/c1cc(OC)c(OC)c(OC)c1	-1	-2	43*	-8	1
CCN(CC)CCCN=C1N[C@@H](c2cccc(F)c2)C(C(=O)OC)=C(C)N1Cc1ccccc1	-2	2	-4	-1	103*
Cc1nnc(N=c2ssnc2Cl)o1	55*	14	-5	-10	12
Cc1nc2ccccn2c1CN(C)C(=O)C1CCC(=O)N(Cc2cccc(F)c2)C1 (stereo unspecified)	0	-2	8	-1	-7
Cc1cccc(OCC(=O)Nc2ccc(CN3CCOCC3)cc2)c1C	0	0	1	0	-7
Fc1cccc2sc(Nc3nnc(-c4ccccc4)o3)nc12	32	8	12	-1	51*
SMILES	LMPTP block	STEP inh	SUMO1 PPI mod	DNMT1 block	Scp-1 inhibitor
COc1cccc(C(=O)Nc2cccc(C(=O)NC3=NN(c4c(Cl)cc(Cl)cc4Cl)C(=O)C3)c2)c1	2	2	44*	7	5
O=C1c2ccccc2C(=O)c2c([N+](=O)[O-])ccc(O)c21	8	32	3	48	67*
Cc1ccc(CCNC(=O)CC(C)CC2=NS(=O)(=O)c3ccccc3N2)cc1 (stereo unspecified)	0	1	-4	2	-4
O=C(O)c1cc(-c2ccco2)nc2ccc(Br)cc12	26	66*!	57*!	106*!	80*!
Cc1cnc(C=NNC(N)=S)c2cccc(N)c12	86*	97*	107*	114*	84*
CCOC(=O)C1=C(C)c2ccccc2OC1(CC)C(=O)OCC (stereo unspecified)	0	0	-2	0	-7
Cc1ccccc1CN1C(=O)c2ccccc2S1(=O)=O	-1	0	44*	-2	-4
O=C(c1ccc(Br)cc1)N(Cc1ccco1)C1CCS(=O)(=O)C1 (stereo unspecified)	0	-1	12	1	-11
NC(=O)C(CC(=O)O)NC(=O)[C@@H]1CCOc2c(I)cc([N+](=O)[O-])cc2C(=O)N[C@@H](CCC(=O)O)C(=O)N[C@@H](CO)C(=O)N1 (stereo partly specified)	·	·	·	·	29
O=c1[nH]c2ccccc2c2nc(-c3cccc(S(=O)(=O)N4CCCC4)c3)nn12	7	9	42*	-2	8
CCOC(=O)CN1C(=O)S/C(=C/c2ccc(N3CCCCC3)o2)C1=O	-1	-10	-41	6	11
O=C(O)CCCN1C(=O)/C(=C/c2ccc(-c3nc4ccccc4s3)o2)SC1=S	9	62*	34	104*	59*
COc1ccc2c(CC(=O)Nc3ccc4nc(N5CCOCC5)sc4c3)coc2c1	2	-2	-1	-19	·
Cc1ccc2nc(CCl)[n+]([O-])c(-c3ccccc3)c2c1	-3	2	-3	0	-7
CCn1cc(C(=O)O)c(=O)c2cc(F)c(N3CCN(C(=S)NC(=O)c4ccc(OC)cc4)CC3)cc21	67*	7	6	1	-9
Cc1nc(S/C(=C/c2ccc(-c3ccc(C(=O)O)cc3)o2)C(=O)O)n[nH]1	0	15	8	28	75*
O=c1c(Br)ccc(Br)cc1Br	1	74*	25	59*	-10
O=c1ccc2cc(S(=O)(=O)Nc3ccc(Br)cc3)ccc2o1	0	-2	-3	1	-12
O=C1C(Cl)=C(N2CCCCC2)C(=O)C(Cl)=C1c1cnc(N2CCCCC2)s1	16	8	11	84*	6
O=C(Nc1ccc2oc(=O)ccc2c1)c1ccc(-c2ccccc2[N+](=O)[O-])o1	11	7	57*	-2	0
COc1ccc(C(CNC(=O)c2ccc(C)c(S(=O)(=O)N3CCOCC3)c2)N2CCCC2)cc1 (stereo unspecified)	0	-1	5	0	-7
CC1CCN(CC(=O)Nc2nn(-c3ccccc3)nc2C(N)=O)CC1	-1	-3	5	1	-5
N#Cc1c(SCC(=O)Nc2nccs2)sc2c(O)cc(=O)[nH]c12	31	34	20	43	68*
CCSc1nnc(NC(=O)C2CCCCC2)s1	-1	-4	-2	1	-1
O=C(C1=C[C@@H]2[C@H]3C(=O)N(c4cccc(Cl)c4)C(=O)[C@H]3[C@@H](C(=O)c3ccc(Cl)cc3)N2C=C1)c1ccccc1	3	4	-3	69*	-10
